KCNK9 inh = human KCNK9 channel inhibition | actives 1.2% (n = 310,000) | B-score at 10 µM | HEK293 KCNK9, FluxOR thallium flux fluorescence; active compounds read low | AID 488922;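 active means ratio B-score over 3 SD below the library mean, with starting fluorescence within 5 SD of its mean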;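 further: negative B-score means less thallium flux so channel inhibition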
KCNQ1 act = human KCNQ1 channel potentiation or activation. P51787. CHO-K1 KCNQ1, thallium flux FluxOR fluorescence; active compounds read high. B-score at 10 µM. actives 0.35% (n = 310,000);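 active means fluorescence ratio B-score, a plate-corrected score, at least three library SD, with initial intensity B-score within 5 SD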
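assay system = CHO-K1 cells stably expressing KCNQ1 | medium = assay buffer, equal DMSO in all wells | timing = 37 °C overnight plating, 90-min dark dye load, 20-min compound pretreatment | measured by = kinetic FluxOR thallium fluorescence, 10-s 1-Hz baseline, 110-s post-stimulus read | measure = fluorescence change relative to baseline, converted to B score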
hERG rescue = compounds protecting human hERG from proarrhythmic drug block; actives 0.51% (n = 310,000); activation (rescue from dofetilide block), less the hit threshold, % at 10 µM; Q12809; CHO-hERG, FluxOR thallium flux, dofetilide IC70 present;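 active means activation above the mean of controls blocked by dofetilide plus 5 SD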;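 further: thallium influx through hERG after potassium depolarization seen as dye fluorescence rise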
KCNK3 inh = human KCNK3 channel inhibition, primary screen; O14649; CHO-KCNK3 thallium flux, FluxOR fluorescence; active compounds read low; B-score at 10 µM; actives 0.84% (n = 340,000);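 active means B-score under library mean minus 4 SD, starting fluorescence ratio at most library mean plus 5 SD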;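 further: more negative B-score means stronger inhibition of thallium flux through KCNK3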
KCNQ1 block = inhibitors of human KCNQ1 potassium channel | CHO-K1 KCNQ1, FluxOR thallium flux fluorescence; active compounds read high | B-score at 10 µM | actives 1.3% (n = 310,000) | AID 2642;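 active means compounds whose thallium flux B-score, printed positive for inhibition, exceeds three library SD while starting fluorescence stays within three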;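 further: channel opened by potassium depolarization with thallium stimulus after 20 min compound exposure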
Large screens that a line does not name were inactive. An excerpt weighted towards active compounds, which were near 3.1% of everything screened.

CCn1cnc2c1c(=O)n(CC(=O)NCc1ccccc1)c(=O)n2Cc1ccccc1	none
Cn1ncc2c(O/N=C(\N)c3ccc(C(C)(C)C)cc3)ncnc21	KCNQ1 act 10
Cc1ccc(NC(=O)CC(O)(C(F)(F)F)C(F)(F)F)cc1	KCNQ1 block 7
CCOc1ccccc1C(=O)Nc1cccc2ccccc12	none
COC(=O)CSc1nc2cc(Cl)ccc2c(=O)n1C1CCCC1	none
Cc1cccc(C(=O)NC(=S)NNC(=O)Cc2ccccc2)c1	none
CC1CC(C)CN(c2ncc3c(n2)CC(c2ccc(Cl)cc2)CC3=O)C1 (stereo not drawn)	KCNQ1 block 6
CCc1nc(SCc2ccc(OCC(C)C)cc2)n[nH]1	none
COc1ccc(/C=N/n2c(C)cc(C)c(C(N)=O)c2=O)cc1	hERG rescue 6.5
Oc1ccc(Oc2ccc(Oc3ccc(O)cc3)cc2)cc1	KCNK9 inh -6.9, KCNQ1 block 13
Cc1c(C(=O)NCCC2=CCCCC2)oc2ccc(S(=O)(=O)N3CCC4(CC3)OCCO4)cc12	KCNK3 inh -9.1
C=CCOc1ccc(/C=C/C(=O)OCC(=O)N(C)CC(=O)Nc2ccc(F)cc2)cc1	none
CC(C)(C)C(=O)Nc1c2c(nn1-c1ccccc1)CSC2	none
CC(=O)Sc1nc(-c2ccccc2)[nH]c1S(=O)(=O)c1ccc(C)cc1	KCNQ1 block 10 (no result: KCNK3 inh)
S=c1[nH]nc(-c2ccccn2)n1/N=C/c1ccc(-c2ccccc2Br)o1	hERG rescue 14
COC(=O)c1sccc1NC(=O)CSc1ccccc1NS(=O)(=O)c1ccccc1Cl	KCNK9 inh -7.2
CCOC(=O)/C(=N\Nc1cccc(C(F)(F)F)c1)N1CCOCC1	none
Cc1cc(OCC(O)CN2CCc3ccccc3C2)ccc1Cl (stereo not drawn)	none
CCC(C)n1c(SCC(=O)Nc2cc(C)on2)nc2ccccc2c1=O (stereo not drawn)	none
CC(=O)c1nnn(-c2cccc(C#N)c2)c1C	none
COc1cc(/C=C2\C(=N)N3N=C(S(C)(=O)=O)SC3=NC2=O)ccc1OCCOc1ccccc1C	KCNQ1 block 6
CCN(CCCNC(=O)Cn1ncc2c([nH]c3ccc(C)cc32)c1=O)Cc1ccccc1	none
CC(C)Cc1ccc(C(=O)NCCOc2ccccc2)o1	none
COc1ccc(NC(=O)c2sc(SC)nc2N)cc1	hERG rescue 5.1
CSc1nnc(-c2cc(-c3ccc(C)cc3)nc3ccccc23)o1	KCNK9 inh -7.4
COc1cccc(CN2CCN(S(=O)(=O)c3ccc(Br)cc3)CC2)c1	KCNK3 inh -9.7
CCC(CC)C(=O)Nc1nnc(S(=O)(=O)Nc2ccccc2C)s1	none
O=c1[nH]cc(-c2ccccc2)c(=O)[nH]1	KCNQ1 act 12
COc1cc(/C=N/N=C(N)N)ccc1OCc1ccccc1Cl	KCNQ1 block 10
C=C1CCc2c([nH]c3ccc(OCC(C)C)cc23)C1=O	none
Cc1cc(C)cc(C(=O)O/N=C(\N)c2ccc(Br)cc2)c1	none
Cc1c(C#N)c(O)[nH]c(=O)c1N=Nc1ccc(Br)cc1C(=O)O	hERG rescue 4.6
Cc1ccc(OCCCCNC2CCCC(C)C2C)c(C)c1 (stereo not drawn)	KCNQ1 block 6
CC(C)C(NC(=O)c1ccc(F)cc1)C(=O)NC1(C)CCS(=O)(=O)C1 (stereo not drawn)	none (no result: KCNK9 inh, KCNQ1 act, hERG rescue, KCNQ1 block)
O=C(NC(=S)Nc1ccccc1C(=O)O)c1cncc(Br)c1	none
c1ccc(Nc2ncnc3sc4c(c23)CCC4)cc1	hERG rescue 5.2
O=C(NC1CCN(Cc2ccc(Cl)cc2)CC1)c1cn(-c2ccccc2)nc1-c1cccnc1	none (no result: KCNK9 inh, KCNQ1 act, hERG rescue, KCNQ1 block)
CC(=O)c1ccc(OCCn2c(SCC(=O)O)nc3ccccc32)cc1	none
CCc1ccc(S(=O)(=O)N2CCCC(N3CCN(c4ccc(OC)cc4)CC3)C2)cc1 (stereo not drawn)	none
COc1ccc(CCNc2nc(C)nc3c2nnn3Cc2ccccc2)cc1OC	none
Cc1ccccc1NC(=O)COc1ccccc1C	none
Cc1ccc(C2CC(c3ccccc3)=NN2C(=S)Nc2ccccc2)o1 (stereo not drawn)	KCNQ1 block 6
CC1CN(C(=S)NC(=O)c2ccc(Cl)cc2)CC(C)O1 (stereo not drawn)	hERG rescue 6.4
CCOC(=O)c1cccc(NC(=S)NCc2ccc(C)cc2)c1	none
Cc1nnsc1S(=O)(=O)c1ccccc1	none
Cc1ccc([C@H]2C(C(=O)O)=CC[C@@H](c3ccc(C)cc3)N2S(=O)(=O)c2ccc(C)cc2)cc1	none (no result: KCNK9 inh, KCNQ1 act, hERG rescue, KCNQ1 block)
CNc1c([N+](=O)[O-])cnn1-c1ccc(Cl)cc1	KCNK9 inh -7.9
Cc1cccn2c(=O)nc(SCC(=O)NCc3ccccc3)nc12	none
Cc1nnc(-c2ccc(N3CCOCC3)c([N+](=O)[O-])c2)o1	none (no result: KCNK9 inh, KCNQ1 act, hERG rescue, KCNQ1 block)
CCOC(=O)Cc1csc(NC(=S)NC(=O)c2ccccc2C)n1	KCNQ1 act 16
CCn1cc(CCC(=O)NCc2cccc(OC)c2OC)c2ccccc21	hERG rescue 6.4
COc1ccc(CN2CCNC(=O)C2CC(=O)N(C)Cc2nc(C)cs2)c(OC)c1 (stereo not drawn)	none
c1csc(CCNc2ncnc3sc4c(c23)CCC4)c1	KCNK3 inh -8.74
COc1ccc(C(C)=O)cc1CSc1nc2ccccc2c(=O)n1-c1cccc(C)c1	none
COc1ccc(C(=O)/C(C#N)=N/Nc2ccc([N+](=O)[O-])cc2)cc1	KCNQ1 block 6
COc1ccc(C(=O)N/C(=C\c2ccc3c(c2)OCO3)C(=O)N2CCOCC2)cc1	none
CC(C)(C)c1ccc(C(=O)NC(=S)NNC(=O)COc2ccccc2)cc1	KCNQ1 act 30
COc1ccc(COC(=O)CCc2c[nH]c3ccccc23)cc1F	none
O=C(O)CCCCCNC(=O)c1ccccc1Br	hERG rescue 5.4
COc1cc(OC)cc(C(=O)N[C@H](C(=O)OCc2cc(=O)oc3cc(C)ccc23)C(C)C)c1	none
CC1(C)CC(c2nc(-c3ccc(Cl)cc3)cs2)CCS1 (stereo not drawn)	KCNQ1 block 9

Screening results as filed in PubChem.
